Reference: ChEMBL document CHEMBL1151697, “Synthesis and structure-activity relationships for biphenyl H3 receptor antagonists with moderate anti-cholinesterase activity” (Bioorg Med Chem, 2008)
Each block holds one compound with its values, some of them ahead of it. Active and inactive are the calls of the source. No cut-off for these calls is given here.

Tests used:
[1] = molecular target: Histamine H4 receptor (Homo sapiens, UniProt Q9H3N8); experiment: Displacement of [3H]histamine from human histamine H4 receptor expressed in SK-N-MC cells at upto 10 uM
[2] = molecular target: T1, Histamine H3 receptor (Homo sapiens, UniProt Q9Y5N1); experiment: Displacement of [3H]RAMHA from human histamine H3 receptor expressed in SK-N-MC cells; type: cell-based
In short: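 SK-N-MC membranes bearing human H3 incubated 60 min at room temperature with 0.5 nM [3H]-(R)-α-methylhistamine and competitor (0.01 nM to 10 µM). Rapid filtration, two washes in ice-cold 50 mM Tris–HCl/5 mM EDTA. Nonspecific binding with 10 µM histamine. pKi via Cheng–Prusoff; means of 4–6 experiments.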

[3] = system: SK-N-MC; experiment: Cytotoxicity against human SK-N-MC cells at 10 uM after 6 hrs by MTT test; type: functional, cell-based
In short: (§1)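 MTT viability test: SK-N-MC cells held 6 h with compound (1–10 µM) or vehicle. MTT (5 mg/ml stock) added for 3 h, cells washed in PBS, formazan dissolved in 0.1 N HCl in isopropanol, absorbance read at 570 nm. Viability given relative to control.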

[4] = molecular target: Histamine H1 receptor (Cavia porcellus) (UniProt P31389); experiment: Antagonist activity at histamine H1 receptor in guinea pig terminal ileum at upto 10 uM; type: functional, tissue-based
In short: (§2)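 Guinea-pig (250–350 g) terminal ileum (H1) suspended isometrically in Krebs–Henseleit at 37 °C, aerated 95% O2–5% CO2. Cumulative histamine curves (1 nM to 1 µM) run without and with compound up to 10 µM. pKB (apparent pA2) from Furchgott's equation; pD2′ from Van Rossum's equation when antagonism was non-surmountable.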

[5] = system: SK-N-MC; experiment: Cytotoxicity against human SK-N-MC cells at 1 uM after 6 hrs by MTT test; type: functional, cell-based
In short: as §1

[6] = molecular target: Histamine H2 receptor (Cavia porcellus) (UniProt P47747); experiment: Antagonist activity at histamine H2 receptor in guinea pig atrium assessed as changes in rate of spontaneous beat at upto 10 uM; type: functional, tissue-based; details: Cardiac atrium
In short: (§3)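 Guinea-pig atria (H2) in Ringer–Locke at 31 °C (mM: NaCl 154.0, KCl 5.6, CaCl2 1.08, NaHCO3 5.95, glucose 11.1), gassed 95% O2–5% CO2. Spontaneous beating rate recorded by cardiotachograph. Cumulative dimaprit curves (0.1–100 µM) run without and with compound up to 10 µM. Affinity given as pKB by Furchgott, or as pD2′ by Van Rossum if non-surmountable.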

[7] = molecular target: T2, Acetylcholinesterase (Rattus norvegicus) (UniProt P37136); experiment: Inhibition of acetylcholinesterase in Wistar rat brain homogenate at upto 1 to 100 uM by Ellman's method; type: tissue-based
T2 sequence (whole entry): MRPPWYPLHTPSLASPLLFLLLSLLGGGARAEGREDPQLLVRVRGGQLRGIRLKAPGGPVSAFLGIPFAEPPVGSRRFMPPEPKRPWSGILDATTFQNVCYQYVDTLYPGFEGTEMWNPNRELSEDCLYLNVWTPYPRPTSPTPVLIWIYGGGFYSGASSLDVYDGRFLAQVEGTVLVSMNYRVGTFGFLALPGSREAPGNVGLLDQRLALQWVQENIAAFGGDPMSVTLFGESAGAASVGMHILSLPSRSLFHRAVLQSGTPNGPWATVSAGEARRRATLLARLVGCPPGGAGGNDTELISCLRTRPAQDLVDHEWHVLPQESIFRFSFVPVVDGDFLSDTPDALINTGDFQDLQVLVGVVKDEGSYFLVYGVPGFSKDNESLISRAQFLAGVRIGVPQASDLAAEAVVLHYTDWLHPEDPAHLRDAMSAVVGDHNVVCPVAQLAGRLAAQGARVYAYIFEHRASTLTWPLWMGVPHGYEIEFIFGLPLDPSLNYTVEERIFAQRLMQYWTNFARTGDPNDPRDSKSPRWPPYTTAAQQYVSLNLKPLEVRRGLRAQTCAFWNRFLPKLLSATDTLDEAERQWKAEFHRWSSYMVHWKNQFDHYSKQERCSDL
In short: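 Male Wistar rat (150–200 g) brain homogenate in 0.1 M phosphate buffer (pH 8.0) with DTNB (5 mM) and compound at 1–100 µM. Reaction started at 37 °C by adding acetylthiocholine (75 mM solution) and stopped after 15 min with 4% formalin. 5-Thio-2-nitrobenzoate absorbance at 412 nm. Percent inhibition versus control; reported as pIC50.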

[8] = molecular target: T1, Histamine H3 receptor; experiment: Antagonist activity at human histamine H3 receptor expressed in SK-N-MC cells by CRE-mediated beta-galactosidase reporter gene assay administered 10 mins before (R)-alpha-methylhistamine challenge after 6 hrs; type: functional, cell-based
In short: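 SK-N-MC cells stably carrying human H3 and a β-galactosidase reporter. Compound added to medium, forskolin 5 min later, then (R)-α-methylhistamine 10 min after compound; 6 h at 37 °C. Cells lysed in phosphate assay buffer (pH 8) with 0.5% Triton and 40 mM β-mercaptoethanol; β-galactosidase read at 570 nm. Means of 4–6 experiments.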

[9] = molecular target: Histamine H3 receptor (Rattus norvegicus, UniProt Q9QYN8); experiment: Displacement of [3H]RAMHA from histamine H3 receptor in Wistar rat brain membrane; type: cell membranes
In short: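 Membranes from male Wistar rat brain (150–200 g) incubated 45 min with 0.5 nM [3H]RAMHA and compound (0.03 nM to 10 µM) in 50 mM Tris–HCl pH 7.4, 50 mM NaCl, 0.5 mM EDTA. Vacuum filtration, two ice-cold buffer rinses. Nonspecific binding set with 10 µM thioperamide. pKi by Cheng–Prusoff.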

[10] = molecular target: T3, Acetylcholinesterase (Rattus norvegicus, UniProt P37136); experiment: Inhibition of acetylcholinesterase in Wistar rat brain homogenate by Ellman's method; type: tissue-based
T3 sequence (P37136 whole entry): T2 sequence (whole entry)

[11] = molecular target: Histamine H3 receptor (Cavia porcellus) (UniProt Q9JI35); experiment: Antagonist activity at histamine H3 receptor in electrically-stimulated guinea pig ileum assessed as inhibition of (R)-alpha-methylhistamine-induced twitch contraction in presence of 1 uM mepyramine; type: functional, tissue-based
In short: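 Guinea-pig ileum, electrically stimulated (0.1 Hz, 1 ms, submaximal voltage). Twitch inhibition by cumulative (R)-α-methylhistamine (1 nM to 1 µM) with 1 µM mepyramine present. Compounds tested at 1 nM to 30 µM. Potency as pKB from Furchgott's equation, or as pD2′ (Van Rossum) for non-surmountable antagonism.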

[12] = molecular target: T2, Acetylcholinesterase (Rattus norvegicus); experiment: Inhibition of acetylcholinesterase in Wistar rat brain homogenate at upto 10 uM by Ellman's method; type: tissue-based
[13] = molecular target: Histamine H1 receptor (Cavia porcellus) (UniProt P31389); experiment: Antagonist activity at histamine H1 receptor in guinea pig terminal ileum; type: functional, tissue-based
In short: as §2

[14] = molecular target: Histamine H2 receptor (Cavia porcellus) (UniProt P47747); experiment: Antagonist activity at histamine H2 receptor in guinea pig atrium assessed as changes in rate of spontaneous beat at upto 1 uM; type: functional, tissue-based; details: Cardiac atrium
In short: as §3

Sequence of Histamine H2 receptor (Cavia porcellus) (P47747 whole entry): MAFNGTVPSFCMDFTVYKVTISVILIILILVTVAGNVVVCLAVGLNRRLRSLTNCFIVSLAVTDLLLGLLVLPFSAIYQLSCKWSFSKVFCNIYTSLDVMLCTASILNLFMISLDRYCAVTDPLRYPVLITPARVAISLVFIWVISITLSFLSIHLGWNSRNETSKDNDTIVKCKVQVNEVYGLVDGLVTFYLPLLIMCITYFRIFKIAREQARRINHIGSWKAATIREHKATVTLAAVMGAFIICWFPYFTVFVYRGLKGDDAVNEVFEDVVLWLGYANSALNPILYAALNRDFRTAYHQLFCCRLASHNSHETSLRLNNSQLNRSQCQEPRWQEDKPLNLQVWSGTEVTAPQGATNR
T1 sequence (Q9Y5N1 whole entry): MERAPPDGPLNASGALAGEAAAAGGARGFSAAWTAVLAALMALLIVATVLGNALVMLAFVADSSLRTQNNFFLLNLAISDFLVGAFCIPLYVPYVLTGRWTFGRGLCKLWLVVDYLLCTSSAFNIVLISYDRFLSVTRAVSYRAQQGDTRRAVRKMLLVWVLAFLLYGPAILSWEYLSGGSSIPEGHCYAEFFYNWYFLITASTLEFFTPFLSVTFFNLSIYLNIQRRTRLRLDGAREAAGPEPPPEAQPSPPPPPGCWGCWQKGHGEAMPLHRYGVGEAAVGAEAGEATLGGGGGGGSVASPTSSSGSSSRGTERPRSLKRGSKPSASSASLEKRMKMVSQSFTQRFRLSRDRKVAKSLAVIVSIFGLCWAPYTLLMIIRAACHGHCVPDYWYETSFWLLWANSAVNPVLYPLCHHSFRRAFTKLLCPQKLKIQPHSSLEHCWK
Sequence of Histamine H1 receptor (Cavia porcellus) (P31389 whole entry): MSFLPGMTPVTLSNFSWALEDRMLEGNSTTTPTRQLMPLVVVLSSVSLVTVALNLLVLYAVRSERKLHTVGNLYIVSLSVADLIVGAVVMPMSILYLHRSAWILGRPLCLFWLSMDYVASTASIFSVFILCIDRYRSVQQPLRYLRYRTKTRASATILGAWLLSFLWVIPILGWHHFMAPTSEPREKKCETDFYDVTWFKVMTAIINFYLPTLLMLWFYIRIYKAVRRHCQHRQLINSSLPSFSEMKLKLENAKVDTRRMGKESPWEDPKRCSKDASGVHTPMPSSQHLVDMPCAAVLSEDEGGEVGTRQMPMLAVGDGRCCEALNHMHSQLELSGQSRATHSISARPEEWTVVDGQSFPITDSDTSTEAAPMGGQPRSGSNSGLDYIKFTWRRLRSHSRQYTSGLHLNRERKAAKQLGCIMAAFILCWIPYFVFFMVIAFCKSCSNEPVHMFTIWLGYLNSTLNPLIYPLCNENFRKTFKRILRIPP
Sequence of Histamine H3 receptor (Cavia porcellus) (Q9JI35 whole entry): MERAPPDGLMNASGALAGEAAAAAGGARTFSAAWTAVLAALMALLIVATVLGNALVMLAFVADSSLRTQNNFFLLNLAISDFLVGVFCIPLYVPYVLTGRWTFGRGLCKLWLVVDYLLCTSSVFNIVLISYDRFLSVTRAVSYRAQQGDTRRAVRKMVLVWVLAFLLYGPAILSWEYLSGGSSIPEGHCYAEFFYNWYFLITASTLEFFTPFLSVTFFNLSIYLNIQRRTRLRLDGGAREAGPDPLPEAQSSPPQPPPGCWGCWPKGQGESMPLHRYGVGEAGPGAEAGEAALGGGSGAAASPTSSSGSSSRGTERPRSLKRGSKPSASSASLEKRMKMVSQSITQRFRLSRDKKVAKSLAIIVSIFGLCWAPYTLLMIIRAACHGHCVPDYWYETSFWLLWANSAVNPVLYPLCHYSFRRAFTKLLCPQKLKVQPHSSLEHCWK
Sequence of Histamine H3 receptor (Rattus norvegicus, UniProt Q9QYN8) (Q9QYN8 whole entry): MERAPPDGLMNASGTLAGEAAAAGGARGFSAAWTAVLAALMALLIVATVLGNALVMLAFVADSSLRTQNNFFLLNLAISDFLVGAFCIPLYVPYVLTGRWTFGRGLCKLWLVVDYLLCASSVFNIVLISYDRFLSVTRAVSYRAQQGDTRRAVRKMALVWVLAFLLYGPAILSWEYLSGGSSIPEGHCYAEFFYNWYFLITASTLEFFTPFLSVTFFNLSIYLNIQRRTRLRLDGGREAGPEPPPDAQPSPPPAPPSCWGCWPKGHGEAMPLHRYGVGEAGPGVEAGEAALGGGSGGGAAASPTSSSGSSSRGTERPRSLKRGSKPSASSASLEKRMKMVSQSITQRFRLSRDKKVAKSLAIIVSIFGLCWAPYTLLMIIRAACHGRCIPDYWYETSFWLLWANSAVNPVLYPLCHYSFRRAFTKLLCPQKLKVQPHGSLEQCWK

SMILES: CC1CCN(Cc2ccc(-c3ccc(CN4CCCCC4)cc3)cc2)CC1
Activity [1]: inactive
Ki [2]: 2.4 nM
Activity [3]: Not toxic
Activity [4]: inactive
Activity [5]: Not toxic
Activity [6]: inactive
inhibition [7]: 93%
pKb [8]: 8.64
Ki [9]: 5.75 nM
IC50 [10]: 1410 nM
pKb [11]: 8.75

SMILES: c1cc(-c2ccc(CN3CCOCC3)cc2)ccc1CN1CCCCC1
Activity [1]: inactive
Ki [2]: 19.5 nM
Activity [3]: Not toxic
Activity [12]: inactive
Activity [4]: inactive
Activity [5]: Not toxic
Activity [6]: inactive
pKb [8]: 7.77
Ki [9]: 15.5 nM
pKb [11]: 9.07

SMILES: CC1CCN(Cc2ccc(-c3ccc(CN4CCC(C)CC4)cc3)cc2)CC1
Activity [1]: inactive
Activity [3]: Not toxic
Activity [5]: Not toxic
Activity [6]: inactive
inhibition [7]: 83%
pKb [8]: 7.68
IC50 [10]: 3550 nM
pKb [11]: 7.3
pKb [13]: 5.89

Ki [2]: 4.47 nM
Ki [9]: 15.8 nM
SMILES: C(CCCCN1CCCCC1)CCCCN1CCCCC1

SMILES: CCN(CC)Cc1ccc(-c2ccc(CN3CCCCC3)cc2)cc1
Activity [1]: inactive
Ki [2]: 1.95 nM
Activity [3]: Not toxic
Activity [12]: inactive
Activity [4]: inactive
Activity [5]: Not toxic
Activity [6]: inactive
pKb [8]: 8.9
Ki [9]: 2.57 nM
pKb [11]: 9.41

SMILES: CN(Cc1ccc(-c2ccc(CN3CCCCC3)cc2)cc1)C1CCCCC1
Activity [1]: inactive
Ki [2]: 2.75 nM
Activity [3]: Not toxic
Activity [5]: Not toxic
Activity [6]: inactive
inhibition [7]: 93%
pKb [8]: 9.19
Ki [9]: 7.41 nM
IC50 [10]: 1380 nM
pKb [11]: 8.46
pKb [13]: 5.56

SMILES: CCCN(CCC)Cc1ccc(-c2ccc(CN3CCCCC3)cc2)cc1
Activity [1]: inactive
Ki [2]: 1.74 nM
Activity [3]: Not toxic
Activity [5]: Not toxic
Activity [6]: inactive
inhibition [7]: 93%
pKb [8]: 8.18
Ki [9]: 3.16 nM
IC50 [10]: 1480 nM
pKb [11]: 9.12
pKb [13]: 5.48

SMILES: CCN(CC)Cc1ccc(-c2ccc(CN(CC)CC)cc2)cc1
Activity [1]: inactive
Ki [2]: 2.82 nM
Activity [3]: Not toxic
Activity [12]: inactive
Activity [4]: inactive
Activity [5]: Not toxic
Activity [6]: inactive
pKb [8]: 8.96
Ki [9]: 2.4 nM
pKb [11]: 9.34

SMILES: c1cc(-c2ccc(CN3CCOCC3)cc2)ccc1CN1CCOCC1
Activity [1]: inactive
Activity [3]: Not toxic
Activity [12]: inactive
Activity [4]: inactive
Activity [5]: Not toxic
Activity [6]: inactive
pKb [8]: 7.67

SMILES: CCCN(CCC)Cc1ccc(-c2ccc(CC(=O)N3CCCCC3)cc2)cc1
Activity [1]: inactive
Ki [2]: 251 nM
Activity [3]: Not toxic
Activity [5]: Not toxic
inhibition [7]: 65%
pKb [8]: 6.96
Ki [9]: 178 nM
IC50 [10]: 10500 nM
Activity [14]: inactive
pKb [11]: 7.24
pKb [13]: 5.44

SMILES: CCCN(CCC)Cc1ccc(-c2ccc(CCN3CCCCC3)cc2)cc1
Activity [1]: inactive
Ki [2]: 3.89 nM
Activity [3]: Not toxic
Activity [4]: inactive
Activity [5]: Not toxic
inhibition [7]: 80%
pKb [8]: 8.82
Ki [9]: 10.7 nM
IC50 [10]: 6760 nM
Activity [14]: inactive
pKb [11]: 7.98

SMILES: CN(C)CCc1ccc(-c2ccc(CCN(C)C)cc2)cc1
Activity [1]: inactive
Ki [2]: 5.13 nM
Activity [12]: inactive
Activity [4]: inactive
Activity [6]: inactive
pKb [8]: 8.06
Ki [9]: 19.5 nM
pKb [11]: 8.04

SMILES: CN(C)Cc1ccc(-c2ccc(CN(C)C)cc2)cc1
Activity [1]: inactive
Activity [3]: Not toxic
Activity [12]: inactive
Activity [4]: inactive
Activity [5]: Not toxic
Activity [6]: inactive
pKb [8]: 8.17
pKb [11]: 8.46

SMILES: CC(=O)N1CCN(Cc2ccc(-c3ccc(CN4CCCCC4)cc3)cc2)CC1
Activity [1]: inactive
Activity [3]: Not toxic
Activity [5]: Not toxic
Activity [6]: inactive
inhibition [7]: 79%
pKb [8]: 7.86
IC50 [10]: 11500 nM
pKb [11]: 7.79
pD2 [13]: 4.46

SMILES: c1cc(-c2ccc(CN3CCCCC3)cc2)ccc1CNC1CCCCC1
Activity [1]: inactive
Activity [3]: Not toxic
Activity [4]: inactive
Activity [5]: Not toxic
inhibition [7]: 73%
pKb [8]: 8.03
IC50 [10]: 5750 nM
Activity [14]: inactive
pKb [11]: 7.59

SMILES: c1cc(-c2ccc(CN3CCCCC3)cc2)ccc1CCN1CCCCC1
Activity [1]: inactive
Ki [2]: 2 nM
Activity [3]: Not toxic
Activity [4]: inactive
Activity [5]: Not toxic
inhibition [7]: 91%
pKb [8]: 9.28
Ki [9]: 8.32 nM
IC50 [10]: 1100 nM
Activity [14]: inactive
pKb [11]: 8.73

SMILES: O=C1CCCCN1Cc1ccc(-c2ccc(CN3CCCCC3)cc2)cc1
Activity [1]: inactive
Activity [3]: Not toxic
Activity [12]: inactive
Activity [4]: inactive
Activity [5]: Not toxic
Activity [6]: inactive
pKb [8]: 7.46
pKb [11]: 7.57

SMILES: CCCN(CCC)C(=O)Cc1ccc(-c2ccc(CN3CCCCC3)cc2)cc1
Activity [1]: inactive
Ki [2]: 8.51 nM
Activity [3]: Not toxic
Activity [5]: Not toxic
inhibition [7]: 80%
pKb [8]: 8.16
Ki [9]: 53.7 nM
IC50 [10]: 11200 nM
Activity [14]: inactive
pKb [11]: 8
pKb [13]: 5.44
